This is an account of results in ChEMBL document CHEMBL4004844, “Structure-based design, synthesis and antitumoral evaluation of enulosides” (Eur J Med Chem, 2017).

In series [1] the test system is MCF7. In words: Growth inhibition of human MCF7 cells after 72 hrs by MTT assay. In kind it is functional, cell-based. The settings on record: MCF7, 72 h. An outline of the steps: (§1)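 Cells kept in RPMI 1640 or DMEM with 10% FBS, 2 mM glutamine, penicillin/streptomycin, at 37 °C and 5% CO2. Seeded at 10⁵ cells/mL (adherent NCI-H292, MCF-7, HEP-2) or 3 × 10⁵ cells/mL (HL-60). Compounds at 0.1–25 in 0.1% DMSO for 72 h, with DMSO controls. MTT read at 595 nm. IC50 with 95% CI from nonlinear regression, two experiments.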
Background: Tetrazolium assays rely on reduction of a dye to a coloured formazan, in cell work by metabolically active cells.

Series [2] relates to HL-60. The series can be described thus: Growth inhibition of human HL60 cells after 72 hrs by MTT assay. The series is classed as functional, cell-based. The settings on record: HL-60, 72 h.
Series [3] has as its system HEp-2. In words: Growth inhibition of human Hep2 cells after 72 hrs by MTT assay. In kind it is functional, cell-based. As to conditions: HEp-2, 72 h. The method in brief: as §1
The test system of series [4] is NCI-H292. The series can be described thus: Growth inhibition of human NCI-H292 cells after 72 hrs by MTT assay. In kind it is functional, cell-based. The settings on record: NCI-H292, 72 h. An outline of the steps:
as §1

Series [5] has as its system HL-60. In words: Growth inhibition of human HL60 cells at 25 ug/ml after 72 hrs by MTT assay relative to control. In kind it is functional. The settings on record: HL-60, 72 h, read-out: GI. An outline of the steps: (§2)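 Preliminary single-concentration screen at 25 by MTT reduction. Cells seeded at 10⁵ cells/mL (adherent) or 3 × 10⁵ cells/mL (HL-60), exposed for 72 h in 0.1% DMSO. Percent growth inhibition relative to DMSO-treated controls, from absorbance at 595 nm.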

Series [6] deals with HEp-2. In words: Growth inhibition of human Hep2 cells at 25 ug/ml after 72 hrs by MTT assay relative to control. The series is classed as functional. The settings on record: HEp-2, 72 h, read-out: GI. The method in brief:
as §2

The test system of series [7] is NCI-H292. The series can be described thus: Growth inhibition of human NCI-H292 cells at 25 ug/ml after 72 hrs by MTT assay relative to control. In kind it is functional. As to conditions: NCI-H292, 72 h, read-out: GI. An outline of the steps:
as §2

Series [8] deals with MCF7. In words: Growth inhibition of human MCF7 cells at 25 ug/ml after 72 hrs by MTT assay relative to control. The series is classed as functional. As to conditions: MCF7, 72 h, read-out: GI. The method in brief: as §2
Series [9] is described as follows: Solubility in water. The series is classed as physicochemical. As to conditions: buffer.

One may read the IC50 as the concentration that inhibits the measured activity by half. A lower IC50 goes with greater potency in that assay.

Consider `O=C1C=C[C@@H](OC2CCCCC2)O[C@@H]1CO`, for which the half-inhibitory concentration (IC50) amounted to 11 µM in the series on MCF7 [1], 13.3 µM with HL-60 [2], 7.5 µM with HEp-2 [3] and 2.6 µM with NCI-H292 [4].

As to `CCCO[C@@H]1C=CC(=O)[C@@H](CO)O1`, the 50% inhibitory concentration (IC50) in the series with MCF7 [1] is 18.3 µM; in the series on HL-60 [2], 10.7 µM; in the series on HEp-2 [3], 13.4 µM; in the series with NCI-H292 [4], 15.6 µM.

Take `C#CCCO[C@@H]1C=CC(=O)[C@@H](CO)O1`: the IC50 is 2.5 µM with HL-60 [2], 7.1 µM in the series on HEp-2 [3] and 12.7 µM in the series with NCI-H292 [4].

For `CC(C)O[C@@H]1C=CC(=O)[C@@H](CO)O1`, the IC50 in the series on MCF7 [1] was determined as 36 µM; in the series with HL-60 [2], 9.7 µM; in the series with HEp-2 [3], 34.9 µM; in the series with NCI-H292 [4], 24.2 µM.

Consider `CCO[C@@H]1C=CC(=O)[C@@H](CO)O1`, for which the inhibition of growth at 25 µg/mL in the series with HL-60 [5] was 100%; in the series with HEp-2 [6], 100%; in the series with NCI-H292 [7], 100%; in the series with MCF7 [8], 97.2%. For the same molecule, the figures for the IC50 with HL-60 [2], in the series on HEp-2 [3] and in the series on NCI-H292 [4] were 3.5 µM, 5.8 µM and 18 µM, respectively.

Consider `O=C1C=C[C@@H](OC2CCCC2)O[C@@H]1CO`, for which the half-maximal inhibitory concentration (IC50) with MCF7 [1] turned out to be 20.7 µM; with HL-60 [2] it was 4.2 µM; in the series with HEp-2 [3], 8 µM; in the series on NCI-H292 [4], 19.8 µM.

For the molecule `O=C1C=C[C@@H](OCc2ccccc2)O[C@@H]1CO`, the concentration for half-maximal inhibition (IC50) with MCF7 [1] was 11.1 µM; in the series with HL-60 [2] it was 27.3 µM; in the series with HEp-2 [3] it was 8.5 µM; with NCI-H292 [4], 3.8 µM.

With `COc1cccc2c1C(=O)c1c(O)c3c(c(O)c1C2=O)C[C@@](O)(C(=O)CO)C[C@@H]3O[C@H]1C[C@H](N)[C@H](O)[C@H](C)O1` [DOXORUBICIN], the values for the IC50 in the series with MCF7 [1], in the series with HEp-2 [3] and in the series on NCI-H292 [4] were 0.6 µM, 1.3 µM and 0.6 µM, respectively.

On to `C#CCO[C@@H]1C=CC(=O)[C@@H](CO)O1`, for which the IC50 amounted to 10.4 µM in the series with MCF7 [1], 9.3 µM in the series on HL-60 [2], 15.4 µM in the series with HEp-2 [3] and 6.6 µM in the series on NCI-H292 [4].

For `COCCOCCOCCO[C@@H]1C=CC(=O)[C@@H](CO)O1`, the IC50 in the series with HL-60 [2] came to 7.9 µM; in the series on HEp-2 [3], 32.1 µM; in the series on NCI-H292 [4] it was 35.5 µM. For the same molecule, in series [9], the solubility entry is on record as “Soluble”.

Consider `CCO[C@@H]1C=C[C@H](O)[C@@H](CO)O1`, for which the inhibition of growth at 25 µg/mL in the series on HL-60 [5] was found to be 31.4%; with HEp-2 [6] it was 12.5%; in the series on NCI-H292 [7] it was 17.4%; in the series on MCF7 [8], 20.4%.

In the case of `C=CCO[C@@H]1C=CC(=O)[C@@H](CO)O1`, the IC50 in the series on MCF7 [1] came to 16.3 µM; in the series with HL-60 [2] it was 4.9 µM; in the series on HEp-2 [3] it was 26.1 µM; with NCI-H292 [4], 10.3 µM.

For the molecule `CCO[C@@H]1C=C[C@H](OC(C)=O)[C@@H](COC(C)=O)O1`, the inhibition of growth at 25 µg/mL with HL-60 [5] was determined as 12.3%; in the series on HEp-2 [6], 9.3%; in the series on NCI-H292 [7] it was 2.1%; in the series with MCF7 [8], 5.1%.
